The values that follow come from PMC9260854 (Biochemistry, 2022).

By kcat is commonly meant the number of substrate molecules converted per active site and unit of time at saturation. Broadly, the Ki is the dissociation constant of the complex between target and ligand, obtained from inhibition or displacement.

Substitutions are numbered along the chain they refer to. Where two headings read alike, the source gives them in different places.

The test system of series [1] is Oc1ccc2ccc3cccc4ccc1c2c34. The experiment in a line: Initial-rate parameters, spin-labeled mutant 171. Conditions: other: spin label at 171; saturating PAPS (300 μM); 25.0 °C. The series is classed as biochemical, human.
Series [2] has as its system SULT2B1b. The following applies: cited from earlier work.
Series [3] concerns the target T1, SULT2B1b S347D (Homo sapiens, UniProt O00204, S347D).
T1 sequence (O00204 1-365 S347D): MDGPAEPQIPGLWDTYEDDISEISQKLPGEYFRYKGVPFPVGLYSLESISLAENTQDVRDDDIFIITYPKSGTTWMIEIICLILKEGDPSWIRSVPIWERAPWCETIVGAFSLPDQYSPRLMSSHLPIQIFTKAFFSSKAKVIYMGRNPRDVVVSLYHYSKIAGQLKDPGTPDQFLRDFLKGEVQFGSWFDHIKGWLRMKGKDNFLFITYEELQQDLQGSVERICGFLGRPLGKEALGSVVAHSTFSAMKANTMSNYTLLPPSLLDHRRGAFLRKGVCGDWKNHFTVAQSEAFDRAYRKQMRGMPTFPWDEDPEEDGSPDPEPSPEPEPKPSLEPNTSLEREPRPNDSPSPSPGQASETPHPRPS
The series can be described thus: Initial-rate 1-HP sulfonation. The following applies: for Ki: read-out: Ki 7-DH.

The test system of series [4] is Oc1ccc2ccc3cccc4ccc1c2c34. The series can be described thus: Initial-rate parameters, spin-labeled mutant 21. The series is classed as biochemical, human. Conditions: other: spin label at 21; saturating PAPS (300 μM); 25.0 °C.
The test system of series [5] is Oc1ccc2ccc3cccc4ccc1c2c34. The series can be described thus: Initial-rate parameters, spin-labeled mutant 247. Conditions: other: spin label at 247; saturating PAPS (300 μM); 25.0 °C. The series is classed as biochemical, human.
Series [6] deals with T1, SULT2B1b S347D. The series can be described thus: Equilibrium binding via intrinsic fluorescence. In outline: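 Intrinsic fluorescence titrations of purified His/GST/MBP-tag-cleaved enzyme, excitation 290 nm, in KPO4 (50 mM), pH 7.5, 25 ± 2 °C. […] Triplicate averaged data were fit to a single-site-per-monomer model.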
For series [7], the system named is Oc1ccc2ccc3cccc4ccc1c2c34. The experiment in a line: purified protein, by the assay type. The following applies: saturating PAPS (300 μM), (−) quercetin, pH 7.5, 25.0 °C.
The test system of series [8] is Oc1ccc2ccc3cccc4ccc1c2c34. The series can be described thus: Initial-rate parameters, non DTNB-reactive scaffold. The series is classed as biochemical, human. The following applies: other: NR; saturating PAPS (300 μM); 25.0 °C.
Series [9] addresses T2, SULT2B1b, S347D, Y257A (Homo sapiens, UniProt O00204, S347D/Y257A).
T2 sequence (O00204 1-365 Y257A/S347D): T1 sequence (O00204 1-365 S347D) with Y257A
The experiment in a line: Initial-rate parameters, direct-contact mutant Y257A. The following applies: read-out: Km PAPS; Y257A; saturating 1-HP (100 μM); (−) quercetin.

The target of series [10] is T3, SULT2B1b, S347D, W13A (Homo sapiens, UniProt O00204, S347D/W13A).
T3 sequence (O00204 1-365 W13A/S347D): T1 sequence (O00204 1-365 S347D) with W13A
The series can be described thus: Initial-rate parameters, direct-contact mutant W13A. Conditions: read-out: Km PAPS; W13A; saturating 1-HP (100 μM); (−) quercetin.

For series [11], the target named is T1, SULT2B1b S347D. The experiment in a line: Stopped-flow ligand-binding studies.
The target in series [12] is T4, SULT2B1b, S347D, W98A (Homo sapiens, UniProt O00204, S347D/W98A).
T4 sequence (O00204 1-365 W98A/S347D): T1 sequence (O00204 1-365 S347D) with W98A
The experiment in a line: Initial-rate parameters, direct-contact mutant W98A. The following applies: read-out: Km PAPS; W98A; saturating 1-HP (100 μM); (−) quercetin.

Consider “SULT2B1b S347D spin-labeled at residue 171 (Homo sapiens; C225S/C278S/C81S/S347D/T171C)”, for which, in series [1], the Km is listed as 4.1 (0.2) μM and the kcat was 3 s⁻¹.
As for `CC(C)CCC[C@@H](C)[C@H]1CC[C@H]2C3=CC=C4C[C@@H](O)CC[C@]4(C)[C@H]3CC[C@]12C` [7-DH, 7-dehydrocholesterol], the SULT2B1b substrate result in [2] is given as “neither of which is a SULT2B1b substrate”. The “α (fraction turnover at saturation), 7-DH” value in series [3] (PAPS 30 μM, 1-HP 100 μM) was 0.11 ± 0.02. Moreover, the Ki in series [3] turned out to be 110 nM; in [3] (PAPS 30 μM, 1-HP 100 μM, noncompetitive partial-inhibition model), 110 ± 7 nM.
Regarding “SULT2B1b S347D spin-labeled at residue 21 (Homo sapiens; C225S/C278S/C81S/S21C/S347D)”, in series [4], the Km is listed as 4.2 (0.3) μM and the kcat was 3.6 s⁻¹.
Consider “SULT2B1b S347D spin-labeled at residue 247 (Homo sapiens; C225S/C278S/C81S/S247C/S347D)”, for which, in series [5], the Km was 3.6 (0.3) μM and the kcat amounted to 3.5 s⁻¹.
As to `Nc1ncnc2c1ncn2[C@@H]1O[C@H](COP(=O)(O)O)[C@@H](OP(=O)(O)O)[C@H]1O` [PAP, 3′-phosphoadenosine 5′-phosphate], the Kd in [6] was 380 nM.
On to `CC(C)=CCC[C@@H](C)[C@H]1CC[C@H]2[C@@H]3CC=C4C[C@@H](O)CC[C@]4(C)[C@H]3CC[C@]12C` [24-DH, 24-dehydrocholesterol], for which the SULT2B1b substrate result in series [2] is “neither of which is a SULT2B1b substrate”. Moreover, in series [3] (concentrations as high as 10 μM), the “inhibition of SULT2B1b turnover” value was “does not inhibit”.
For SULT2B1b S347D (Homo sapiens; S347D), in series [7] (other: WT), the Km is 3.8 (0.3) μM and the kcat worked out at 3.4 s⁻¹.
For the molecule “SULT2B1b C81S, C225S, C278S, S347D (Homo sapiens; C225S/C278S/C81S/S347D)”, in [8], the Km is 3.5 (0.2) μM and the kcat was 3.3 s⁻¹.
For “SULT2B1b, S347D, W98A (Homo sapiens; S347D/W98A)”, the Km in series [7] (other: W98A) is 3.6 (0.2) μM.
For “SULT2B1b, S347D, Y257A (Homo sapiens; S347D/Y257A)”, in [7] (other: Y257A), the Km is given as 4.0 (0.3) μM.
Turning to `Nc1ncnc2c1ncn2[C@@H]1O[C@H](COP(=O)(O)OS(=O)(=O)O)[C@@H](OP(=O)(O)O)[C@H]1O` [PAPS, 3′-phosphoadenosine 5′-phosphosulfate], the figures for the Km in series [9], in series [10] and in [12] were 0.37 µM, 0.36 µM and 0.31 µM, respectively. In addition, the “increase of PAPS affinity” value in [6] (at saturating quercetin) was 12 fold. In addition, the koff in series [11] ((−) Quc) was 3.0 (0.2) s^−1. For the same molecule, in [11] ((−) Quc), the kon is 8.0 (0.3)^1 μM^−1s^−1. For the same molecule, the “rate constant for release of PAPS” value in [11] (absence of quercetin) amounted to 3.0 ± 0.2 s⁻¹. Besides, the “decrease of koff PAPS” value in series [11] (at saturating quercetin) stood at 14 fold. Also, in [11] (at saturating quercetin), the “rate constant for PAPS release” value was 0.22 ± 0.2 s⁻¹. In addition, the Kd in [11] (read-out: Kd PAPS (koff/kon), (−) Quc) is 380 nM.
Turning to “SULT2B1b, S347D, W13A (Homo sapiens; S347D/W13A)”, the Km in [7] (other: W13A) was 4.2 (0.3) μM.
